Values after ≈ are worked out from the molar mass of the structure shown. Active and inactive are the calls of the source. The rule behind the calls is not given here.
Assays:
Staphylococcus aureus [1] = assay: Activity at Staphylococcus aureus wild-type GyrA
Procedure, shortened: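 Recombinant S. aureus gyrase (wild-type GyrA with His-tagged GyrB; 250 U per μg). SDS/proteinase K stop. Gel quantitation of linear cleavage product gave CC50, the mean of two or more assays.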

Staphylococcus aureus [2] = assay: Antimicrobial activity against Staphylococcus aureus CB1884; format: functional
Staphylococcus aureus [3] = assay: Antimicrobial activity against rifampin-sensitive Staphylococcus aureus CB190 harboring rpoB Q468K mutant gene by broth microdilution method; format: functional
Procedure, shortened: (§1)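 CLSI broth microdilution MIC in cation-adjusted Mueller-Hinton (MHII) broth supplemented with 0.002% (vol/vol) polysorbate 80, included to limit compound loss to plastic surfaces.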

Staphylococcus aureus [4] = assay: Antimicrobial activity against Staphylococcus aureus CB1952 harboring rpoB S486L, gyrA […], gyrA E88Q, gyrA G532S, parC S80F, parC E84L mutant genes selected after CBR-2092 exposure for 21 days; format: functional; details: CB1952, 504 h
Staphylococcus aureus [5] = assay: Inhibition of DNA synthesis in rifamycin-resistant Staphylococcus aureus CB370 harboring rpoB H481Y mutant gene assessed as decrease in [methyl-3H]thymidine incorporation at 2 ug/ml; format: functional, organism-based
Procedure, shortened: (§2)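 Macromolecular synthesis time course in S. aureus, measuring incorporation of [methyl-3H]thymidine (DNA), [5,6-3H]uridine (RNA) or [2,3-3H]D-alanine (cell wall). At each time point, incorporation is expressed as percent of the DMSO-treated control culture. Incorporation at time zero is set to 100%.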

Staphylococcus aureus [6] = assay: Antimicrobial activity against rifampin-sensitive Staphylococcus aureus CB190 harboring rpoB N474K mutant gene by broth microdilution method; format: functional; procedure, shortened: as §1
Staphylococcus aureus [7] = assay: Antimicrobial activity against rifampin-sensitive Staphylococcus aureus CB190 harboring rpo BH481D mutant gene by broth microdilution method; format: functional; procedure, shortened: as §1
Staphylococcus aureus [8] = assay: Antimicrobial activity against Staphylococcus aureus CB1947 harboring rpoB H481Y, gyrA S84L, E697 deficient gyrA, parC G167V mutant genes selected after CBR-2092 exposure for 20 days; details: CB1947, 480 h
Staphylococcus aureus [9] = assay: Antimicrobial activity against Staphylococcus aureus CB808 harboring quinolone-resistant parC S80F mutant gene by broth microdilution method; format: functional; procedure, shortened: as §1
Staphylococcus aureus [10] = assay: Antimicrobial activity against Staphylococcus aureus CB1887 harboring rpoB R484H, L520 deficient gyrA, […], R236 duplicated parC and parC H103Y mutant genes selected after ABT-719 exposure for 20 days; format: functional; details: CB1887, 480 h
Staphylococcus aureus [11] = assay: Antimicrobial activity against rifampin-sensitive Staphylococcus aureus CB190 harboring rpoB A477V mutant gene by broth microdilution method; format: functional; procedure, shortened: as §1
Staphylococcus aureus [12] = assay: Antimicrobial activity against Staphylococcus aureus CB812 harboring rpo B H481Y and gyrA S84L mutant genes by broth microdilution method; format: functional; procedure, shortened: as §1
Staphylococcus aureus [13] = assay: Antimicrobial activity against rifampin-sensitive Staphylococcus aureus CB190 harboring rpoB D471G mutant gene by broth microdilution method; format: functional; procedure, shortened: as §1
Staphylococcus aureus [14] = assay: Inhibition of DNA synthesis in Staphylococcus aureus CB190 assessed as decrease in [methyl-3H]thymidine incorporation at 2 ug/ml; format: functional, organism-based
Staphylococcus aureus [15] = assay: Activity at Staphylococcus aureus DNA topoisomerase 4 subunit ParC S80F mutant
Staphylococcus aureus [16] = assay: Antimicrobial activity against rifampin-sensitive Staphylococcus aureus CB190 harboring rpoB D471Y mutant gene by broth microdilution method; format: functional; procedure, shortened: as §1
Staphylococcus aureus [17] = assay: Antimicrobial activity against Staphylococcus aureus CB809 harboring rpoB H481Y and parC S80F mutant genes by broth microdilution method
Staphylococcus aureus [18] = assay: Antimicrobial activity against rifampin-sensitive Staphylococcus aureus CB190 harboring rpoB H472 mutant gene by broth microdilution method; format: functional; procedure, shortened: as §1
Staphylococcus aureus [19] = assay: Antimicrobial activity against Staphylococcus aureus CB811 harboring quinolone-resistant gyrA S84L mutant gene by broth microdilution method; format: functional; procedure, shortened: as §1
Staphylococcus aureus [20] = assay: Inhibition of protein synthesis in quinolone-resistant Staphylococcus aureus CB814 harboring gyrA S84L and parC S80F mutant genes assessed as L-[3,4,5-3H]leucine incorporation at 2 ug/ml; format: functional, organism-based
Procedure, shortened: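 Time-course radiolabel incorporation in S. aureus cultures with test agent. Precursors: [methyl-3H]thymidine (DNA), [5,6-3H]uridine (RNA), L-[3,4,5-3H]leucine (protein), [2,3-3H]D-alanine (cell wall). At each time point, incorporation with agent is expressed relative to the DMSO-treated control culture as percent incorporation. Time-zero incorporation is set to 100%.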

Staphylococcus aureus [21] = assay: Antimicrobial activity against Staphylococcus aureus CB1954 harboring rpoB H481Y, gyrA S84L, K809 deficient gyrA, parC S80F, parC A523D mutant genes selected after CBR-2092 exposure for 7 days; format: functional; details: CB1954, 168 h; procedure, shortened: as §1
Staphylococcus aureus [22] = assay: Inhibition of cell wall synthesis in Staphylococcus aureus CB190 assessed as decrease in [2,3-3H]D-alanine incorporation at 2 ug/ml; format: functional, organism-based
Staphylococcus aureus [23] = assay: Inhibition of DNA synthesis in quinolone-resistant Staphylococcus aureus CB814 harboring gyrA S84L and parC S80F mutant genes assessed as [methyl-3H]thymidine incorporation at 2 ug/ml; format: functional, organism-based; procedure, shortened: as §2
Staphylococcus aureus [24] = assay: Antimicrobial activity against rifampin-sensitive Staphylococcus aureus CB190 harboring rpoB Q468L mutant gene by broth microdilution method; format: functional; procedure, shortened: as §1
Staphylococcus aureus [25] = assay: Activity at Staphylococcus aureus wild-type DNA topoisomerase 4 subunit ParC
Procedure, shortened: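 Recombinant S. aureus topoisomerase IV (wild-type ParC with ParE; specific activity 25 to 30 U per μg). Stopped with SDS/proteinase K. Linear DNA quantified on gel; CC50 is the mean of two or more assays.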

Staphylococcus aureus [26] = assay: Inhibition of cell wall synthesis in quinolone-resistant Staphylococcus aureus CB814 harboring gyrA S84L and parC S80F mutant genes assessed as [2,3-3H]D-alanine incorporation at 2 ug/ml; format: functional, organism-based; procedure, shortened: as §2
Staphylococcus aureus [27] = assay: Antimicrobial activity against rifampin-sensitive Staphylococcus aureus CB190 harboring rpoB H481N mutant gene by broth microdilution method; format: functional; procedure, shortened: as §1
[28] = system: DNA gyrase subunit A (Staphylococcus aureus), P20831 [S84L]; assay: Activity at Staphylococcus aureus wild-type GyrA S84L mutant
Staphylococcus aureus [29] = assay: Antimicrobial activity against Staphylococcus aureus CB370 harboring rpoB H481Y mutant gene; format: functional
Staphylococcus aureus [30] = assay: Inhibition of protein synthesis in Staphylococcus aureus CB190 assessed as decrease in L-[3,4,5-3H]leucine incorporation at 2 ug/ml; format: functional, organism-based
Staphylococcus aureus [31] = assay: Antimicrobial activity against rifampin-sensitive Staphylococcus aureus CB190 by broth microdilution method; format: functional; procedure, shortened: as §1
Staphylococcus aureus [32] = assay: Antimicrobial activity against Staphylococcus aureus CB370 harboring rifampin-resistant rpoB H481Y mutant gene by broth microdilution method; format: functional; procedure, shortened: as §1
Staphylococcus aureus [33] = assay: Antimicrobial activity against rifampin-sensitive Staphylococcus aureus CB190 harboring rpoB E473 mutant gene by broth microdilution method; format: functional; procedure, shortened: as §1
Staphylococcus aureus [34] = assay: Inhibition of RNA synthesis in Staphylococcus aureus CB190 assessed as decrease in [5,6-3H]uridine incorporation at 2 ug/ml; format: functional, organism-based
Staphylococcus aureus [35] = assay: Inhibition of RNA synthesis in quinolone-resistant Staphylococcus aureus CB814 harboring gyrA S84L and parC S80F mutant genes assessed as [5,6-3H]uridine incorporation at 2 ug/ml; format: functional, organism-based; procedure, shortened: as §2
Staphylococcus aureus [36] = assay: Antimicrobial activity against Staphylococcus aureus CB1953 harboring rpoB H481Y, gyrA S84L, gyrA V598I, parC S80F, parC R570H mutant genes selected after CBR-2092 exposure for 7 days; format: functional; details: CB1953, 168 h
Staphylococcus aureus [37] = assay: Antimicrobial activity against Staphylococcus aureus CB190 by broth microdilution method; format: functional
Staphylococcus aureus [38] = assay: Antimicrobial activity against rifampin-sensitive Staphylococcus aureus CB190 harboring rpoB H481Y mutant gene by broth microdilution method; format: functional; procedure, shortened: as §1

## O=C(O)c1cn(C2CC2)c2cc(N3CCNCC3)c(F)cc2c1=O [CIPROFLOXACIN]
Staphylococcus aureus [1]
  CC50: 4.6 µM
Staphylococcus aureus [2]
  MIC: 8 µg/mL (≈ 24.1 µM)
Staphylococcus aureus [3]
  MIC: 0.25 µg/mL (≈ 0.754 µM)
Staphylococcus aureus [4]
  MIC: 64 µg/mL (≈ 193 µM)
Staphylococcus aureus [5]
  Activity: Active
Staphylococcus aureus [6]
  MIC: 0.25 µg/mL (≈ 0.754 µM)
Staphylococcus aureus [7]
  MIC: 0.25 µg/mL (≈ 0.754 µM)
Staphylococcus aureus [8]
  MIC: 2 µg/mL (≈ 6.04 µM)
Staphylococcus aureus [9]
  MIC: 2 µg/mL (≈ 6.04 µM)
Staphylococcus aureus [10]
  MIC: 64 µg/mL (≈ 193 µM)
Staphylococcus aureus [11]
  MIC: 0.25 µg/mL (≈ 0.754 µM)
Staphylococcus aureus [12]
  MIC: 0.25 µg/mL (≈ 0.754 µM)
Staphylococcus aureus [13]
  MIC: 0.25 µg/mL (≈ 0.754 µM)
Staphylococcus aureus [14]
  Activity: Active
Staphylococcus aureus [15]
  CC50: 31 µM
Staphylococcus aureus [16]
  MIC: 0.5 µg/mL (≈ 1.51 µM)
Staphylococcus aureus [17]
  MIC: 2 µg/mL (≈ 6.04 µM)
Staphylococcus aureus [18]
  MIC: 0.25 µg/mL (≈ 0.754 µM)
Staphylococcus aureus [19]
  MIC: 0.25 µg/mL (≈ 0.754 µM)
Staphylococcus aureus [20]
  Activity: inactive
Staphylococcus aureus [21]
  MIC: 64 µg/mL (≈ 193 µM)
Staphylococcus aureus [22]
  Activity: Active
Staphylococcus aureus [23]
  Activity: inactive
Staphylococcus aureus [24]
  MIC: 0.25 µg/mL (≈ 0.754 µM)
Staphylococcus aureus [25]
  CC50: 0.4 µM
Staphylococcus aureus [26]
  Activity: inactive
Staphylococcus aureus [27]
  MIC: 0.25 µg/mL (≈ 0.754 µM)
[28]
  CC50: > 150 µM
Staphylococcus aureus [29]
  MIC: 0.25 µg/mL (≈ 0.754 µM)
Staphylococcus aureus [30]
  Activity: Active
Staphylococcus aureus [31]
  MIC: 0.25 µg/mL (≈ 0.754 µM)
Staphylococcus aureus [32]
  MIC: 0.25 µg/mL (≈ 0.754 µM)
Staphylococcus aureus [33]
  MIC: 0.25 µg/mL (≈ 0.754 µM)
Staphylococcus aureus [34]
  Activity: Active
Staphylococcus aureus [35]
  Activity: inactive
Staphylococcus aureus [36]
  MIC: 64 µg/mL (≈ 193 µM)
Staphylococcus aureus [37]
  MIC: 0.25 µg/mL (≈ 0.754 µM)
Staphylococcus aureus [38]
  MIC: 0.25 µg/mL (≈ 0.754 µM)

Source: ChEMBL document CHEMBL1275434, “In vitro evaluation of CBR-2092, a novel rifamycin-quinolone hybrid antibiotic: studies of the mode of action in Staphylococcus aureus” (Antimicrob Agents Chemother, 2008)
